According to ChEMBL document CHEMBL2034852, “Flacourtosides A-F, phenolic glycosides isolated from Flacourtia ramontchi” (J Nat Prod, 2012):
Calls of active or inactive are those of the source. No cut-off for these calls is given here.

Columns and labels:
[1] = Inhibition of Dengue virus NS5 polymerase assessed as inhibition of radiolabeled guanosine incorporation into homopolymeric cytosine RNA template by liquid scintillation counting
Procedure, shortened: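 DENV-2 NS5 polymerase, produced and purified by a prior method, assayed by radiolabeled guanosine incorporation on a homopolymeric cytosine RNA template. IC50 fitted by % enzyme activity = 100/[…], with I the inhibitor concentration; 3′-deoxy-GTP served as reference.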

[2] = (§1) Cytotoxicity against African green monkey Vero cells after 6 to 7 days by MTS assay; type: cell-based; details: chlorocebus sabaeus, Vero cells
Procedure, shortened: (§2)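 Vero cells (subcultured 1:4, grown 7 days) seeded at 25 000 cells per well with serial compound dilutions in MEM Rega3 with 2% FCS, L-glutamine and bicarbonate. Incubated 6−7 days at 37 °C, 5% CO2. Medium then replaced with 5% MTS in phenol red-free medium for 1.5 h, A498 read. CC50 taken from dose−response curves as % of controls; multiple independent experiments.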

Chikungunya virus = assay: Antiviral activity against Chikungunya virus infected in Vero cells assessed as inhibition of virus-induced cytopathic effect after 6 to 7 days by MTS assay; type: functional, cell-based
Vero = assay: as §1; type: cell-based; details: chlorocebus sabaeus, vero; procedure, shortened: as §2

| Structure (SMILES) | IC50 [1] [µM] | CC50 [2] [µM] | Activity (Chikungunya virus) | Activity (Vero) |
| --- | --- | --- | --- | --- |
| C=C(C)[C@@H]1CC[C@]2(C(=O)O)CC[C@]3(C)[C@H](CC[C@@H]4[C@@]5(C)CC[C@H](OC(=O)/C=C/c6ccc(O)c(O)c6)C(C)(C)[C@@H]5CC[C@]43C)[C@@H]12 | 0.85 | 6.9 |  |  |
| Nc1nc2c(ncn2[C@@H]2O[C@H](COP(=O)(O)OP(=O)(O)OP(=O)(O)O)C[C@H]2O)c(=O)[nH]1 | 0.02 |  |  |  |
| O=Cc1cc(O)ccc1O[C@@H]1O[C@H](COC(=O)c2ccccc2)[C@@H](O)[C@H](O)[C@H]1O [FLACOURTOSIDE B] | 71.1 |  | inactive |  |
| O=Cc1cc(O)ccc1O[C@@H]1O[C@H](COC(=O)c2ccccc2)[C@@H](O)[C@H](O[C@@H]2O[C@H](COC(=O)c3ccccc3)[C@@H](O)[C@H](O)[C@H]2O)[C@H]1O [FLACOURTOSIDE C] | 23.8 |  | inactive |  |
| O=C(OC[C@H]1O[C@@H](Oc2ccc(O)cc2COC(=O)C2(O)CC(=O)[C@@H](O)[C@@H](O)[C@H]2O)[C@H](OC(=O)c2ccccc2)[C@@H](O)[C@@H]1O)c1ccccc1 (some centres undefined) [FLACOURTOSIDE D] | 35.5 |  | inactive |  |
| O=C(OC[C@H]1O[C@@H](Oc2ccc(O)cc2COC(=O)[C@@]2(O)[C@H](O)C=CC(=O)[C@@H]2O)[C@H](O)[C@@H](OC(=O)c2ccccc2)[C@@H]1O)c1ccccc1 [FLACOURTOSIDE E] | 13.4 |  | inactive | Non-toxic |
| O=C(OC[C@H]1O[C@@H](Oc2ccc(O)cc2COC(=O)[C@@]2(O)[C@H](O)C=CC(=O)[C@@H]2OC(=O)c2ccccc2)[C@H](OC(=O)c2ccccc2)[C@@H](O)[C@@H]1O)c1ccccc1 [FLACOURTOSIDE F] | 39.8 |  | inactive |  |
| O=C(OC[C@H]1O[C@@H](Oc2ccc(O)cc2COC(=O)c2ccccc2O)[C@H](O)[C@@H](O)[C@@H]1O)c1ccccc1 [ITOSIDE H] | 37.8 |  |  |  |
| O=C(OC[C@H]1O[C@@H](Oc2ccc(O)cc2CO)[C@H](O)[C@@H](O)[C@@H]1O)c1ccccc1 [POLIOTHYRSOSIDE] | > 50 |  |  |  |
| O=C(OC[C@H]1O[C@@H](Oc2ccc(O)cc2COC(=O)c2cccc(O)c2O)[C@H](OC(=O)c2ccccc2)[C@@H](O)[C@@H]1O)c1ccccc1 [SCOLOCHINENOSIDE D] | 9.5 |  |  | Non-toxic |
| O=C(OC[C@H]1O[C@@H](Oc2ccc(O)cc2COC(=O)[C@@]2(O)[C@H](O)C=CC(=O)[C@@H]2O)[C@H](OC(=O)c2ccccc2)[C@@H](O)[C@@H]1O)c1ccccc1 [XYLOSMIN] | 24.3 |  |  |  |
